Published values of several laboratories.
Target: SRSF protein kinase 1 (SRPK1, Homo sapiens, UniProt Q96SB4)

N[C@H]1CCN(c2nccc(-c3cnn4ncccc34)n2)C1
remaining binding (binding; 1 µM): 84%

CNCc1ccccc1-c1csc([C@H](C)Nc2nc(C)nc3cc(OC)c(OC)cc23)c1
remaining binding (cell-free assay; competition with immobilised ligand; 1 µM): 100%

CC1CCCN1c1nccc(-c2cnn3ncccc23)n1 (stereo not drawn)
remaining binding (binding; 1 µM): 94%

C=CC(=O)N1CCC(C(=O)NCC(=O)N2CCN(c3nc(-c4cnc(N)nc4C(F)F)nc(N4CCOCC4)n3)CC2)CC1
remaining binding (binding; competition with immobilised ligand; 1 µM): 75%

C[C@@H]1CCN(c2nccc(-c3cnn4ncccc34)n2)C1
remaining binding (binding; 1 µM): 98%

FC(F)(F)Oc1cccc(-c2cnc3ccc(-c4ccncc4)nn23)c1
remaining binding (binding; competition with immobilised ligand; 5 µM): 70%

N#Cc1ccc(Nc2ccc3[nH]c(=O)[nH]c3c2)c(Cl)c1
remaining binding (cell-free assay; competition with immobilised ligand; 1 µM): 95%

O=C(c1ccc(Nc2nccc(-c3cc4ccccc4s3)n2)cc1)N1CCC(N2CCCC2)CC1
remaining binding (binding; competition with immobilised ligand; 1 µM): 86%

CCN1CCN(Cc2ccc(C(=O)Nc3ccc(C)c(Oc4ccc5c(c4)CC(=O)N5)c3)cc2C(F)(F)F)CC1
remaining binding (binding; competition with immobilised ligand; 1 µM): 98%

O=C(NCCCN1CCOCC1)c1ccc(Nc2ncc(Cl)c(-c3ccc(Cl)s3)n2)cc1
remaining binding (binding; competition with immobilised ligand; 1 µM): 97%

COc1cnc(Nc2cccc(S(N)(=O)=O)c2)nc1N1CCN(c2ccccc2)C(=O)C1
remaining binding (binding; competition with immobilised ligand; 1 µM): 100%

CCOCCn1cc(C(=O)Nc2ccc(-n3nc(-c4cccnc4)cc3C(F)(F)F)cn2)ccc1=O
remaining binding (cell-free assay; competition with immobilised ligand; 1 µM): 98%

O=C(c1ccc(Nc2ncc(Cl)c(-c3ccc(Cl)s3)n2)cc1)N1CCC(N2CCCC2)CC1
remaining binding (binding; competition with immobilised ligand; 1 µM): 93%

Nc1cnc(N2CCc3cc(S(=O)(=O)Nc4c(F)cc(Cl)cc4F)cc(N4CCCC4=O)c32)nc1
remaining binding (cell-free assay; competition with immobilised ligand; 1 µM): 81%

CN(C)c1nccc(-c2cnn3ncccc23)n1
remaining binding (binding; 1 µM): 100%

CN(C)C(=O)Cn1cc(-c2nc([C@@](C)(c3ccc(-c4cnc(N)nc4)cc3)C3CC3)no2)cn1
remaining binding (cell-free assay; competition with immobilised ligand; 1 µM): 100%

O=C(NCC1CCOCC1)c1n[nH]cc1NC(=O)c1c(F)cccc1F
remaining binding (binding; competition with immobilised ligand; 1 µM): 68%

COc1ccnn2ncc(-c3ccnc(N(C)C)n3)c12
remaining binding (binding; 1 µM): 85%

c1cncc(-c2cccc(Nc3nccc(NC4CCCCC4)n3)c2)c1
remaining binding (binding; competition with immobilised ligand; 10 µM): 30%

Cc1cnn2ncc(-c3ccnc(N(C)C)n3)c2c1
remaining binding (binding; 1 µM): 100%

O=C(Nc1cccnn1)N1CC(C/C=C/c2cncc(Oc3ccc(C(F)(F)F)cn3)n2)C1
remaining binding (cell-free assay; competition with immobilised ligand; 1 µM): 82%
